Data set [1] relates to SARS-CoV-2. The data set can be described thus: Antiviral activity against SARS-CoV-2 infected in African green monkey Vero cells assessed as inhibition of viral infection by measuring nucleocapsid protein level by immunofluorescence microscopic analysis. The format is functional, organism-based. The following applies: Severe acute respiratory syndrome coronavirus 2, Vero.

In data set [2] the test system is Vero. Put plainly: Cytotoxicity against African green monkey Vero cells assessed as reduction of cell viability by WST-1 assay. Type of data set: cell-based. The conditions noted are these: chlorocebus sabaeus.
Data set [3] in a line: Selective index, ratio of CC50 for African green monkey Vero cells to IC50 for SARS-CoV-2 infected in African green monkey Vero cells.
Data set [4] has as its system Middle East respiratory syndrome-related coronavirus. The data set can be described thus: Antiviral activity against MERS-CoV infected in African green monkey Vero cells assessed as inhibition of viral infection by measuring reduction in spike protein level by immunofluorescence microscopic analysis. Type of data set: functional, organism-based.
A short description of data set [5]: Stability in mouse microsomes assessed as as parent compound remaining after 30 mins. The format is ADME, Microsome. The conditions noted are these: read-out: Stabilty. The procedure, abridged: (§1)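 Liver microsomes from human, mouse and rat were used. The read-out is percent of parent compound remaining after 30 min incubation.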
Data set [6] can be described thus: Stability in rat microsomes assessed as as parent compound remaining after 30 mins. The format is ADME, Microsome. The conditions noted are these: read-out: Stabilty. The procedure, abridged: as §1
Data set [7] can be described thus: Stability in human microsomes assessed as as parent compound remaining after 30 mins. Type of data set: ADME, Microsome. The conditions noted are these: read-out: Stabilty. A digest of the protocol:
as §1

Data set [8] concerns HFL1. The data set can be described thus: Cytotoxicity against human HFL-1 cells. Type of data set: cell-based.
Data set [9] in a line: Cytotoxicity against CHO-K1 cells. Type of data set: cell-based, Cricetulus griseus. The following applies: chinese hamster.
A short description of data set [10]: Cytotoxicity against mouse NCTC clone 929 cells. The format is cell-based.
Data set [11] is described as follows: Cytotoxicity against mouse NIH3T3 cells. Type of data set: cell-based.
In data set [12] the target is hERG (KCNH2) (Homo sapiens, UniProt Q12809). Put plainly: Inhibition of human ERG at 10 uM relative to control.
A short description of data set [13]: Protein binding in rat plasma at 5 uM. The format is ADME, cell-free.
The target of data set [14] is T1, CYP1A2 (Homo sapiens, UniProt P05177).
T1 sequence (P05177 whole entry): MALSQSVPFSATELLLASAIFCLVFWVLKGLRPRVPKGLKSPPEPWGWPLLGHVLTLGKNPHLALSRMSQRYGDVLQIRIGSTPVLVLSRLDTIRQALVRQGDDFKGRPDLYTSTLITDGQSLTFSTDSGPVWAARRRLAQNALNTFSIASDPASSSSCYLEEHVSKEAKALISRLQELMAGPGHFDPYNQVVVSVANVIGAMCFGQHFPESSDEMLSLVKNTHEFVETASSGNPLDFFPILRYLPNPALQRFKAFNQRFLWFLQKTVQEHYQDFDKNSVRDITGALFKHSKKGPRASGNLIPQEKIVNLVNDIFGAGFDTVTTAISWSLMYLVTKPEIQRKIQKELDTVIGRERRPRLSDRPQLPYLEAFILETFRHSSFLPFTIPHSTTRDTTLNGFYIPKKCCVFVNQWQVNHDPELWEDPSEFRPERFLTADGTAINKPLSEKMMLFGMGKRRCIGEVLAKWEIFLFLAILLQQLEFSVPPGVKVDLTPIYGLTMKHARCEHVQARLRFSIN
Put plainly: Inhibition of CYP1A2 (unknown origin) at 10 uM relative to control. Type of data set: ADME.

The target in data set [15] is CYP2C9 (Homo sapiens, UniProt P11712). The data set can be described thus: Inhibition of CYP2C9 (unknown origin) at 10 uM relative to control. The format is ADME.
Data set [16] concerns the target CYP2C19 (Homo sapiens, UniProt P33261). The data set can be described thus: Inhibition of CYP2C19 (unknown origin) at 10 uM relative to control. Type of data set: ADME.
Data set [17] deals with CYP2D6 (Homo sapiens, UniProt P10635). Put plainly: Inhibition of CYP2D6 (unknown origin) at 10 uM relative to control. The format is ADME.
Data set [18] concerns the target CYP3A4 (Homo sapiens, UniProt P08684). Put plainly: Inhibition of CYP3A4 (unknown origin) at 10 uM relative to control. Type of data set: ADME.
The nature of data set [19]: Tmax in rat at 10 mg/kg, po. Type of data set: ADME, organism-based. The conditions noted are these: in vivo. The procedure, abridged: (§2)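 Rats were dosed orally at 10 mg/kg. Values are the mean of experiments using three rats.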
Data set [20] in a line: Half life in rat at 10 mg/kg, po. The format is ADME, organism-based. The following applies: in vivo. A digest of the protocol: as §2
Data set [21] can be described thus: AUC in rat at 10 mg/kg, po. On the set-up: dose 10 mg/kg. The following applies: in vivo. Type of data set: ADME, organism-based. The procedure, abridged:
as §2

A short description of data set [22]: Oral bioavailability in rat at 10 mg/kg. The format is ADME, organism-based. The following applies: in vivo. A digest of the protocol: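 Rats received oral dosing at 10 mg/kg alongside intravenous dosing at 2 mg/kg. Values are the mean of experiments using three rats.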
The nature of data set [23]: Half life in rat at 5 mg/kg, iv. Type of data set: ADME, organism-based. The conditions noted are these: in vivo.
Data set [24] in a line: AUC in rat at 5 mg/kg, iv. Further details: dose 5 mg/kg. The format is ADME, organism-based. The following applies: in vivo.
A short description of data set [25]: Clearance in rat at 5 mg/kg, iv. Type of data set: ADME, organism-based. The following applies: in vivo.
Data set [26] in a line: Volume of distribution at steady state in rat at 5 mg/kg, iv. Type of data set: ADME, organism-based. The conditions noted are these: in vivo, read-out: Vdss.
The nature of data set [27]: Selective index, ratio of CC50 for African green monkey Vero cells to IC50 for MERS-CoV infected in African green monkey Vero cells.

Data on two molecules can be found in ChEMBL document CHEMBL4732249, “Design, synthesis and biological evaluation of 2-aminoquinazolin-4(3H)-one derivatives as potential SARS-CoV-2 and MERS-CoV treatments” (Bioorg Med Chem Lett, 2021).

Each structure is given as a SMILES string.

Chain of CYP2D6 (P10635 whole entry): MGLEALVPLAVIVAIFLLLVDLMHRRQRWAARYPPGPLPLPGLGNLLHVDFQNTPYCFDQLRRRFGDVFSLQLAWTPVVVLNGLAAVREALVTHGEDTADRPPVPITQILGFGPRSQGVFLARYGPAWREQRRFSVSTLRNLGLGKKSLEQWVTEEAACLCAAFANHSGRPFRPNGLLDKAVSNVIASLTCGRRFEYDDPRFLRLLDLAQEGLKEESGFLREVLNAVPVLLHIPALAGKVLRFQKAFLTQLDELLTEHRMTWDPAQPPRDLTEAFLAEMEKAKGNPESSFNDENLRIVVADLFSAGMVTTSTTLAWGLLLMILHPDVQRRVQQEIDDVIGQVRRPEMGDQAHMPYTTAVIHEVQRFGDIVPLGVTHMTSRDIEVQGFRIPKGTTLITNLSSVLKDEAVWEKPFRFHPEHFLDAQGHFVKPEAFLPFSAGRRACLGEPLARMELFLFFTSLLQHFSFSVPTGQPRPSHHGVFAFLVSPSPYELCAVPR
Chain of hERG (KCNH2) (Q12809 whole entry): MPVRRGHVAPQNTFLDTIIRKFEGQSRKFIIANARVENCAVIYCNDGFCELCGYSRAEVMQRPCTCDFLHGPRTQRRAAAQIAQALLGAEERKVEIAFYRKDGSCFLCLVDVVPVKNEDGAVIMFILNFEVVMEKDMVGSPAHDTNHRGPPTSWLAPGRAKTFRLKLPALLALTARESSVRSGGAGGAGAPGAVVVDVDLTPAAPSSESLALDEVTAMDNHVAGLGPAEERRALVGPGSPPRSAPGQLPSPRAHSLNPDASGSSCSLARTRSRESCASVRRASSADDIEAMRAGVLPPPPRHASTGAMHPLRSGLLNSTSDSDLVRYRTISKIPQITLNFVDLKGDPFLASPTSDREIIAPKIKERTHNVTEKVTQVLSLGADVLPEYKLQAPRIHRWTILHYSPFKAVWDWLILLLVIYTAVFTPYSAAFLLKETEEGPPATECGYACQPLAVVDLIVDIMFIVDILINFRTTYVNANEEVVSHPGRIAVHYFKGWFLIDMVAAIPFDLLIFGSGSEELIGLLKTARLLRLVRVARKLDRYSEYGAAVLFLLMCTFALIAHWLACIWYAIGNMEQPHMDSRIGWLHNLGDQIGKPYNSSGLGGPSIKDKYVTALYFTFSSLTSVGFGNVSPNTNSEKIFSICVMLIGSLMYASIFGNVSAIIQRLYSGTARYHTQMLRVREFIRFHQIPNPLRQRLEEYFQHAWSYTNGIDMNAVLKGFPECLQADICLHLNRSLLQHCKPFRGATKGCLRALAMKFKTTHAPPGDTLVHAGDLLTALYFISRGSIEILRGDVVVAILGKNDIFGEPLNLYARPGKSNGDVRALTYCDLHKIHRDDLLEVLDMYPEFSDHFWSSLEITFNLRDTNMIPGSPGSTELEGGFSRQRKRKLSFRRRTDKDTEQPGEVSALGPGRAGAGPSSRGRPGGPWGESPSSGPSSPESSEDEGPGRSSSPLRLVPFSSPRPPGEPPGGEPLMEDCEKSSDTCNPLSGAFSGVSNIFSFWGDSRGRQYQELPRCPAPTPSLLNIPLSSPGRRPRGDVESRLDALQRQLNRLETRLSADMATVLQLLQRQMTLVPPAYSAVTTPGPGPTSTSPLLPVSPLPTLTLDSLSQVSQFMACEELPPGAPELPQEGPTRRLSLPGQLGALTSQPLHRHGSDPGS
Chain of CYP2C9 (P11712 whole entry): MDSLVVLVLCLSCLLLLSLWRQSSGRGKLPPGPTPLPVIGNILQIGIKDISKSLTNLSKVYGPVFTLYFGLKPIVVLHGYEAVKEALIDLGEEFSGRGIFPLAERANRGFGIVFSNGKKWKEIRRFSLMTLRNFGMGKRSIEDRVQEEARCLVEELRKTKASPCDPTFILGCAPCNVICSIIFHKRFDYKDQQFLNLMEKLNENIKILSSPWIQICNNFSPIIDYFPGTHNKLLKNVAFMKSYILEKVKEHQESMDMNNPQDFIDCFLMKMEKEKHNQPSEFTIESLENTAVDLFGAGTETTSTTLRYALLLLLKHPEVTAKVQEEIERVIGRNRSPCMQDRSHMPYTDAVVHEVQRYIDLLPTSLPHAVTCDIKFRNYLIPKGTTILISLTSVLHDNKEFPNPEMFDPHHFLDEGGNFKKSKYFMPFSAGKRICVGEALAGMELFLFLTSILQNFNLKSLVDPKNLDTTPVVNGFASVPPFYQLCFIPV
Chain of CYP3A4 (P08684 whole entry): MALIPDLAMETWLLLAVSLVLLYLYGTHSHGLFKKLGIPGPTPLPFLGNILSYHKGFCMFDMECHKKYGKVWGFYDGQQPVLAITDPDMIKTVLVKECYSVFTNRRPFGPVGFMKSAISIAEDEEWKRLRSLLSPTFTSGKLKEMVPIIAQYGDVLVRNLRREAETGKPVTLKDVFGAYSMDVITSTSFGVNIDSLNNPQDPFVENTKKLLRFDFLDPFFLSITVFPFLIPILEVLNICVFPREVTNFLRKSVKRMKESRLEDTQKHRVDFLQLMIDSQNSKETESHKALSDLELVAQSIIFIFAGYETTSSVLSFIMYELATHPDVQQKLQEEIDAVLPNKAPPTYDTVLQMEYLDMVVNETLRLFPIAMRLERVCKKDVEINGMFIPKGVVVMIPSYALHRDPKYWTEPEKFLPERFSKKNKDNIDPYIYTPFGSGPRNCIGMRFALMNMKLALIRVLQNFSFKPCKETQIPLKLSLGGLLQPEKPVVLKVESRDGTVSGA
Chain of CYP2C19 (P33261 whole entry): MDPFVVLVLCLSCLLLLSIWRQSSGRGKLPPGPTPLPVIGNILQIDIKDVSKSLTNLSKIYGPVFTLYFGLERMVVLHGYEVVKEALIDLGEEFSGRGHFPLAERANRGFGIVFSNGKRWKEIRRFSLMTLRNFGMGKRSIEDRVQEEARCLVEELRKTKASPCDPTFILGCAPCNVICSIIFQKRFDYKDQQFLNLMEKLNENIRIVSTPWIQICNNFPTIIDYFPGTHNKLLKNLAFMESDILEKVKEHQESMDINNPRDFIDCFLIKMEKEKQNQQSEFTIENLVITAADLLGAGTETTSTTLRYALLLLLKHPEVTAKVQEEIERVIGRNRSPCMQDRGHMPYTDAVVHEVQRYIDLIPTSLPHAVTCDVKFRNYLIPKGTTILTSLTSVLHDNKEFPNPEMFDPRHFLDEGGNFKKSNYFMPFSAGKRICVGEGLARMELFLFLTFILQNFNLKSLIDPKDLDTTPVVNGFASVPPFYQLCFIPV

`O=c1[nH]c(Nc2cc(Cl)cc(Cl)c2)nc2cccc(O)c12`: the half-maximal inhibitory concentration (IC50) stood at 150 nM in [1] and 1020 nM in data set [4]. The CC50 was over 25 µM in [2]; 9.6 µM in [8]; 28 µM in data set [9]; 27 µM in data set [10]; 60 µM in data set [11]. In addition, the “Ratio CC50/IC50” value in [3] was determined as 168; in [27], 25. Also, the remaining at 0.5 h came out at 42% in data set [5], 54% in [6] and 55% in data set [7]. Moreover, the inhibition at 10 µM in data set [12] worked out at 28%; in data set [14] it was 65%; in data set [15], 34%; in [16], 12%; in [17], 46%; in data set [18], 65%. In data set [13], this molecule had a PPB of 97%. The time to peak (Tmax) in data set [19] was found to be 1 h. Also, the half-life is 2520 min in data set [20] and 552 min in [23]. Moreover, the exposure (AUC) stood at 1010 ng·h/mL in data set [21] and 6500 ng·h/mL in [24]. In [22], this molecule gave a bioavailability of 7.8%. Also, the clearance in [25] was 11.2 mL/min/kg. Also, in data set [26], the Vd worked out at 6.8 L/kg.

With `O=c1[nH]c(Nc2cc(Cl)cc(Cl)c2)nc2cc(Cl)ccc12`, the IC50 in data set [1] came to 230 nM; in [4], 930 nM. The half-maximal cytotoxic concentration (CC50) in [2] is over 25 µM; in data set [8], 7.5 µM; in data set [9], 11 µM; in data set [10], 31 µM; in data set [11], over 100 µM. In addition, the “Ratio CC50/IC50” value in [3] came out at 110; in data set [27] it was 27. The values for the remaining at 0.5 h in data set [5], in data set [6] and in data set [7] were 112%, 105% and 99%, respectively. For the same molecule, the inhibition at 10 µM is 38% in [12]; 15% in [14]; 18% in data set [15]; under 1% in [16]; 20% in [17]; 32% in data set [18]. In addition, the bioavailability in data set [22] amounted to 15.6%.
